Data taken from ChEMBL document CHEMBL1145477, “Activity of T-1106 in a hamster model of yellow Fever virus infection” (Antimicrob Agents Chemother, 2007).
Activity calls are given as the source filed them. The calls are words filed in the database; no cut-off is given here.

Assays:
Yellow fever virus [1] = test: Antiviral activity against YFV Jimenez infected in Syrian golden hamster liver assessed as alanine aminotransferase at 100 mg/kg/day, ip bid for 8 days administered after 3 days post-infection; type: functional; settings: route intraperitoneal
In short: (§1)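 YFV (Jimenez)-infected female hamsters were treated b.i.d. i.p. or p.o. Serum was drawn by ocular sinus at 6 dpi. ALT was read with a colorimetric kit adapted to microplates: substrate plus serum for 30 min at 37°C, then colour reagent and developer, absorbance at 505 nm. Values are IU/liter against saline controls.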

Yellow fever virus [2] = test: Antiviral activity against YFV Jimenez infected in Syrian golden hamster assessed as serum alanine aminotransferase at 100 mg/kg, po bid for 7 days; type: functional; in short: as §1
Yellow fever virus [3] = test: Antiviral activity against YFV Jimenez infected in Syrian golden hamster liver assessed as weight change at 100 mg/kg/day, ip bid for 8 days administered after 4 day post-infection; type: functional; settings: route intraperitoneal
Yellow fever virus [4] = test: Antiviral activity against YFV Jimenez infected in Syrian golden hamster assessed as weight change at 32 mg/kg, ip bid for 7 days; type: functional; settings: route intraperitoneal
Yellow fever virus [5] = test: Antiviral activity against YFV Jimenez infected in Syrian golden hamster liver assessed as mean day to death at 100 mg/kg/day, ip bid for 8 days administered after 4 day post-infection; type: functional; settings: route intraperitoneal
Yellow fever virus [6] = test: Antiviral activity against YFV Jimenez infected in Syrian golden hamster assessed as weight change at 100 mg/kg, ip bid for 7 days; type: functional; settings: route intraperitoneal
Yellow fever virus [7] = test: Antiviral activity against YFV Jimenez infected in Syrian golden hamster assessed as mean day to death after 21 days post-infection at 100 mg/kg, po bid for 7 days; type: functional
Yellow fever virus [8] = test: Antiviral activity against YFV Jimenez infected in Syrian golden hamster assessed as serum alanine aminotransferase at 10 mg/kg, ip bid for 7 days; type: functional; settings: route intraperitoneal; in short: as §1
Syrian golden hamster [9] = test: Toxicity in YFV infected Syrian golden hamster assessed as survival of animals at 100 mg/kg/day, ip bid for 7 days; type: organism-based, Mesocricetus auratus; design: route intraperitoneal; settings: in vivo, 168 h
In short: (§2)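 Female Syrian golden hamsters (~100 g), toxicity-control groups of three, sham-infected. Drug suspended in saline or 0.4% carboxymethyl cellulose, given i.p. b.i.d. 12 h apart from −4 h through 7 days. Mortality checked daily; weight taken at 0, 3 and 6 dpi, with change taken as 3-to-6 dpi difference.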

Yellow fever virus [10] = test: Antiviral activity against YFV Jimenez infected in Syrian golden hamster assessed as survival of animal at 100 mg/kg, po for 7 days; type: functional, organism-based; design: dose 100 mg/kg
Yellow fever virus [11] = test: Antiviral activity against YFV Jimenez infected in Syrian golden hamster liver assessed as mean day to death at 100 mg/kg/day, ip bid for 8 days administered after 3 days post-infection; type: functional; settings: route intraperitoneal
Syrian golden hamster [12] = test: Toxicity in YFV infected Syrian golden hamster assessed as assessed as weight change at 32 mg/kg/day, ip bid for 7 days; type: organism-based, Mesocricetus auratus; design: route intraperitoneal; settings: in vivo, 168 h; in short: as §2
Yellow fever virus [13] = test: Antiviral activity against YFV Jimenez infected in Syrian golden hamster liver assessed as weight change at 100 mg/kg/day, ip bid for 8 days administered after 2 days post-infection; type: functional; settings: route intraperitoneal
Yellow fever virus [14] = test: Antiviral activity against YFV Jimenez infected in Syrian golden hamster liver assessed as alanine aminotransferase at 100 mg/kg/day, ip bid for 8 days administered after 1 day post-infection; type: functional; settings: route intraperitoneal; in short: as §1
Yellow fever virus [15] = test: Antiviral activity against YFV Jimenez infected in Syrian golden hamster assessed as survival of animal at 10 mg/kg, ip bid for 7 days; type: functional; settings: route intraperitoneal
Yellow fever virus [16] = test: Antiviral activity against YFV infected in african green monkey CV1 cells assessed as reduction in cytopathic effect after 6 days; type: functional, organism-based; settings: CV-1, 144 h
In short: (§3)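 Jimenez hamster-adapted YFV at 10 CCID50/well on Vero or CV-1 monolayers; seven drug concentrations added 5–10 min before virus; 37°C for 6 days. CPE scored microscopically, then neutral red uptake (0.34% dye, 2 h, eluted and quantified). EC50 derived; CC50 from uninfected drug-treated cells; SI = CC50/EC50.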

Yellow fever virus [17] = test: Antiviral activity against YFV Jimenez infected in Syrian golden hamster liver assessed as alanine aminotransferase at 100 mg/kg/day, ip bid for 8 days administered after 2 days post-infection; type: functional; settings: route intraperitoneal; in short: as §1
Yellow fever virus [18] = test: Antiviral activity against YFV Jimenez infected in Syrian golden hamster liver treated 4 hrs before viral challenge assessed as weight change at 100 mg/kg/day, ip bid for 8 days; type: functional; settings: route intraperitoneal
Yellow fever virus [19] = test: Antiviral activity against YFV Jimenez infected in Syrian golden hamster liver assessed as survival at 100 mg/kg/day, ip bid for 8 days administered after 1 day post-infection; type: functional, organism-based
Yellow fever virus [20] = test: Antiviral activity against YFV Jimenez infected in Syrian golden hamster liver treated 4 hrs before viral challenge assessed as survival at 100 mg/kg/day, ip bid for 8 days; type: functional, organism-based
Yellow fever virus [21] = test: Antiviral activity against YFV Jimenez infected in Syrian golden hamster assessed as weight change at 32 mg/kg, po bid for 7 days; type: functional
[22] = Selectivity index, ratio of CC50 for african green monkey CV1 cells to EC50 for YFV infected in CV1 cells; type: functional, CV-1; in short: as §3
Yellow fever virus [23] = test: Antiviral activity against YFV Jimenez infected in Syrian golden hamster assessed as mean day to death after 21 days post-infection at 10 mg/kg, ip bid for 7 days; type: functional; settings: route intraperitoneal
Yellow fever virus [24] = test: Antiviral activity against YFV Jimenez infected in Syrian golden hamster assessed as serum alanine aminotransferase at 32 mg/kg, po bid for 7 days; type: functional; in short: as §1
[25] = Selectivity index, ratio of CC50 for MDBK cells to […] for BVDV; type: functional
Yellow fever virus [26] = test: Antiviral activity against YFV Jimenez infected in Syrian golden hamster liver assessed as weight change at 100 mg/kg/day, ip bid for 8 days administered after 3 days post-infection; type: functional; settings: route intraperitoneal
Yellow fever virus [27] = test: Antiviral activity against YFV Jimenez infected in Syrian golden hamster assessed as serum alanine aminotransferase at 32 mg/kg, ip bid for 7 days; type: functional; settings: route intraperitoneal; in short: as §1
Yellow fever virus [28] = test: Antiviral activity against YFV Jimenez infected in Syrian golden hamster liver assessed as weight change at 100 mg/kg/day, ip bid for 8 days administered after 5 day post-infection; type: functional; settings: route intraperitoneal
Yellow fever virus [29] = test: Antiviral activity against YFV Jimenez infected in Syrian golden hamster liver assessed as survival at 100 mg/kg/day, ip bid for 8 days administered after 3 days post-infection; type: functional, organism-based
Yellow fever virus [30] = test: Antiviral activity against YFV Jimenez infected in Syrian golden hamster assessed as mean day to death after 21 days post-infection at 32 mg/kg, ip bid for 7 days; type: functional; settings: route intraperitoneal
Yellow fever virus [31] = test: Antiviral activity against YFV Jimenez infected in Syrian golden hamster liver assessed as survival at 100 mg/kg/day, ip bid for 8 days administered after 2 days post-infection; type: functional, organism-based
Yellow fever virus [32] = test: Antiviral activity against YFV Jimenez infected in Syrian golden hamster liver assessed as mean day to death at 100 mg/kg/day, ip bid for 8 days administered after 1 day post-infection; type: functional; settings: route intraperitoneal
Yellow fever virus [33] = test: Antiviral activity against YFV Jimenez infected in Syrian golden hamster liver treated 4 hrs before viral challenge assessed as serum alanine aminotransferase at 100 mg/kg/day, ip bid for 8 days; type: functional; settings: route intraperitoneal; in short: as §1
Yellow fever virus [34] = test: Antiviral activity against YFV Jimenez infected in Syrian golden hamster liver assessed as weight change at 100 mg/kg/day, ip bid for 8 days administered after 1 day post-infection; type: functional; settings: route intraperitoneal
Yellow fever virus [35] = test: Antiviral activity against YFV Jimenez infected in Syrian golden hamster liver treated 4 hrs before viral challenge assessed as mean day to death at 100 mg/kg/day, ip bid for 8 days; type: functional; settings: route intraperitoneal
[36] = Selectivity index, ratio of CC50 for african green monkey Vero cells to EC50 for YFV infected in Vero cells; type: functional; in short: as §3
[37] = Toxicity in MDBK cells; type: cell-based, Bos taurus; settings: cattle
Yellow fever virus [38] = test: Antiviral activity against YFV Jimenez infected in Syrian golden hamster assessed as serum alanine aminotransferase at 100 mg/kg, ip bid for 7 days; type: functional; settings: route intraperitoneal; in short: as §1
Yellow fever virus [39] = test: Antiviral activity against YFV Jimenez infected in Syrian golden hamster assessed as survival of animal at 32 mg/kg, po for 7 days; type: functional, organism-based; design: dose 32 mg/kg
Yellow fever virus [40] = test: Antiviral activity against YFV Jimenez infected in Syrian golden hamster assessed as weight change at 100 mg/kg, po bid for 7 days; type: functional
Yellow fever virus [41] = test: Antiviral activity against YFV Jimenez infected in Syrian golden hamster liver assessed as alanine aminotransferase at 100 mg/kg/day, ip bid for 8 days administered after 5 day post-infection; type: functional; settings: route intraperitoneal; in short: as §1
Yellow fever virus [42] = test: Antiviral activity against YFV Jimenez infected in Syrian golden hamster liver administered 4 hrs before viral challenge twice daily for 4 days post-infection by infectious cell culture assay; type: functional, organism-based
In short: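 Liver was collected at necropsy 4 dpi from 5 hamsters per group, after b.i.d. dosing that began 4 h before i.p. Jimenez YFV challenge. Homogenates were diluted serially from 10−1 to 10−8 onto semiconfluent Vero cells in four replicate columns. CPE was scored microscopically after 6 days, and titer was extrapolated from dilution and tissue weight.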

Syrian golden hamster [43] = test: Toxicity in YFV infected Syrian golden hamster assessed as survival of animals at 32 mg/kg/day, ip bid for 7 days; type: organism-based, Mesocricetus auratus; design: route intraperitoneal; settings: in vivo, 168 h; in short: as §2
Yellow fever virus [44] = test: Antiviral activity against YFV Jimenez infected in Syrian golden hamster liver assessed as mean day to death at 100 mg/kg/day, ip bid for 8 days administered after 5 day post-infection; type: functional; settings: route intraperitoneal
Yellow fever virus [45] = test: Antiviral activity against YFV Jimenez infected in Syrian golden hamster assessed as mean day to death after 21 days post-infection at 32 mg/kg, po bid for 7 days; type: functional
Yellow fever virus [46] = test: Antiviral activity against YFV Jimenez infected in Syrian golden hamster liver assessed as alanine aminotransferase at 100 mg/kg/day, ip bid for 8 days administered after 4 day post-infection; type: functional; settings: route intraperitoneal; in short: as §1
Syrian golden hamster [47] = test: Toxicity in YFV infected Syrian golden hamster assessed as assessed as weight change at 100 mg/kg/day, ip bid for 7 days; type: organism-based, Mesocricetus auratus; design: route intraperitoneal; settings: in vivo, 168 h; in short: as §2
Yellow fever virus [48] = test: Antiviral activity against YFV Jimenez infected in Syrian golden hamster assessed as survival of animal at 100 mg/kg, bid ip for 7 days; type: functional, organism-based; design: dose 100 mg/kg
Yellow fever virus [49] = test: Antiviral activity against YFV Jimenez infected in Syrian golden hamster assessed as weight change at 10 mg/kg, ip bid for 7 days; type: functional; settings: route intraperitoneal
Yellow fever virus [50] = test: Antiviral activity against YFV Jimenez infected in Syrian golden hamster liver assessed as mean day to death at 100 mg/kg/day, ip bid for 8 days administered after 2 days post-infection; type: functional; settings: route intraperitoneal
Yellow fever virus [51] = test: Antiviral activity against YFV Jimenez infected in Syrian golden hamster assessed as mean day to death after 21 days post-infection at 100 mg/kg, ip bid for 7 days; type: functional; settings: route intraperitoneal
Yellow fever virus [52] = test: Antiviral activity against YFV infected in african green monkey Vero cells assessed as reduction in cytopathic effect after 6 days; type: functional, organism-based; settings: 144 h; in short: as §3
Yellow fever virus [53] = test: Antiviral activity against YFV Jimenez infected in Syrian golden hamster assessed as survival of animal at 32 mg/kg, ip bid for 7 days; type: functional, organism-based; design: dose 32 mg/kg

Question: What does the source list for `NC(=O)c1nccn([C@@H]2O[C@H](CO)[C@@H](O)[C@H]2O)c1=O`?
Answer: Activity (Yellow fever virus [1]): 79 IU/L; Activity (Yellow fever virus [2]): 56 IU/L; Activity (Yellow fever virus [3]): -4.7 g; Activity (Yellow fever virus [4]): 5.2 g; Activity (Yellow fever virus [5]): 6 days; Activity (Yellow fever virus [6]): 7.1 g; Activity (Yellow fever virus [7]): >21 days; Activity (Yellow fever virus [8]): 174 IU/L; Activity (Syrian golden hamster [9]): Non-toxic; Activity (Yellow fever virus [10]): Active; Activity (Yellow fever virus [11]): >21 days; Activity (Syrian golden hamster [12]): 8.3 g; Activity (Yellow fever virus [13]): 6.3 g; Activity (Yellow fever virus [14]): 56 IU/L; Activity (Yellow fever virus [15]): 80%; EC50 (Yellow fever virus [16]): > 100 µg/mL; Activity (Yellow fever virus [17]): 57 IU/L; Activity (Yellow fever virus [18]): 6 g; Activity (Yellow fever virus [19]): Active; Activity (Yellow fever virus [20]): Active; Activity (Yellow fever virus [21]): 4.4 g; Ratio CC50/EC50 [22]: 1; Activity (Yellow fever virus [23]): 8 days; Activity (Yellow fever virus [24]): 61 IU/L; Ratio CC50/EC50 [25]: 207; Activity (Yellow fever virus [26]): 2.9 g; Activity (Yellow fever virus [27]): 65 IU/L; Activity (Yellow fever virus [28]): -6.9 g; Activity (Yellow fever virus [29]): Active; Activity (Yellow fever virus [30]): >21 days; Activity (Yellow fever virus [31]): Active; Activity (Yellow fever virus [32]): >21 days; Activity (Yellow fever virus [33]): 58 IU/L; Activity (Yellow fever virus [34]): 6.1 g; Activity (Yellow fever virus [35]): >21 days; Ratio CC50/EC50 [36]: 1; CC50 [37]: 2.9 mM; Activity (Yellow fever virus [38]): 56 IU/L; Activity (Yellow fever virus [39]): Active; Activity (Yellow fever virus [40]): 6.3 g; Activity (Yellow fever virus [41]): 205 IU/L; Activity (Yellow fever virus [42]): Active; Activity (Syrian golden hamster [43]): Non-toxic; Activity (Yellow fever virus [44]): 7.4 days; Activity (Yellow fever virus [45]): >21 days; Activity (Yellow fever virus [46]): 108 IU/L; Activity (Syrian golden hamster [47]): 5.3 g; Activity (Yellow fever virus [48]): Active; Activity (Yellow fever virus [49]): -1.8 g; Activity (Yellow fever virus [50]): >21 days; Activity (Yellow fever virus [51]): >21 days; EC50 (Yellow fever virus [52]): > 100 µg/mL; Activity (Yellow fever virus [53]): Active
